Only a selection was taken, and hits are over-represented in it overall.
PTEN del growth: suppresses growth of cells with PTEN deletion; 140,000 tested, 1.2% active; HCT116 PTEN-null viability, CellTiter-Glo, 60 h; stronger effect = lower value; AID 827; viability, % at 10 µM;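 active means viability at or below a set limit, 4 SD under the median of all tested compounds, cut at about 3.7% in these data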;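 further: PTEN knockout HCT116 line with beta catenin targeted HCT116 as companion control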
HUVEC inhibit: inhibitors of human endothelial cell proliferation; HUVEC proliferation, CellTiter-Glo luminescence, 72 h; stronger effect = lower value; viability, % at 10 µM (by protocol); 86,000 tested, 1.1% active; AID 648;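 active means viability at or below 30%; inactive means viability above 30%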;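 further: 100% = median luminescence of DMSO-only cell control wells on each plate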
H69AR inhibit: blocks growth of human H69AR lung tumor cells. H69AR lung tumor viability, ATP luminescence, 72 h; stronger effect = lower value. viability, % at 10 µM. 85,000 tested, 6% active;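 active means viability at or below 40%; inactive means viability above 40%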;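 further: multidrug resistant small cell line overexpressing MRP-1 efflux transporter; 100% = mean luminescence of untreated control wells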
Lung fibro prol: blocks proliferation of human lung fibroblasts | LL 47 human lung fibroblast viability, ATP luminescence; stronger effect = lower value | viability, % at 10 µM | 85,000 tested, 1.1% active | AID 719;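 active means viability at or below 50% in the single dose screen; inactive means viability above 50%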;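 further: compound exposure lasted 72 h before the ATP readout; 100% = median luminescence of untreated cell-only wells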
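Times – overnight cell rest, 72 h compound treatment at 37 °C · Test system – human lung fibroblast line LL 47, low passage · Amount – 1,150 cells in each well · Controls – cell-only wells, no compound · Doses – 0.1% DMSO in all compound wells · Measured by – CellTiter-Glo luminescence · Buffer or medium – IMEM plus 15% FBS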
bCat KO growth: beta-catenin-lacking colon tumor cell growth suppression; AID 818; viability, % at 10 µM; 140,000 tested, 1.5% active; HCT116 beta-catenin knockout viability, CellTiter-Glo, 60 h; stronger effect = lower value;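 active means viability at or under a set limit, the compound median less 4 SD, cut at about 6% in these data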;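 further: 0% = Hyamine 1622 control at 20 µM and 100% = untreated cell control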
* = called active by the depositor; / = no result shown.

SMILES	PTEN del growth	HUVEC inhibit	H69AR inhibit	Lung fibro prol	bCat KO growth
CN1CCc2c(sc3c2C(=O)NC(c2cccs2)N3)C1 (centres undefined)	92	94	97	121	90
CCOc1ccc(N(CC(=O)NC2CCCCC2)C(=O)CSc2nnc(COc3ccccc3)o2)cc1	70	76	36*	97	64
Cc1cc(C(=O)N2CCN(c3cccc(Cl)c3)CC2)c(C)o1	35	58	16*	73	44
CCc1nc(SCCO)c2oc3ccccc3c2n1	87	89	90	91	97
CCCC(=O)OCCNc1cc(SCc2ccco2)c2nonc2c1[N+](=O)[O-]	14	/	/	/	2.7*
CC(NC(=O)c1ccc([N+](=O)[O-])cc1[N+](=O)[O-])c1ccc(-c2ccccc2)cc1 (centres undefined)	87	/	/	/	86
COc1ccc(CNC(=O)C2CC(c3cccc(OC)c3)=NO2)cc1 (centres undefined)	89	90	90	105	93
C=CCOC(=O)c1sc(N2C(=O)c3oc4ccccc4c(=O)c3C2c2ccco2)nc1C (centres undefined)	/	35	17*	58	/
CC(=O)NS(=O)(=O)c1ccc(NC(=O)c2ccc3c(c2)C(=O)N(CCC(C)C)C3=O)cc1	108	/	/	/	97
Cn1c(=O)c(C(=O)Nc2ncccc2O)c(O)c2ccccc21	94	98	86	99	82
CCOC(=O)CCCCC(=O)c1[nH]c(=O)[nH]c1CSc1nnc2c3ccccc3n(C(C)C)c2n1	92	/	/	/	89
O=C(CSc1nnc(-c2cccs2)n1Cc1ccccc1)NCc1ccc2c(c1)OCO2	69	85	75	89	78
CC1=C(C(=O)Nc2ccccc2)C(c2ccc(C)o2)n2c(s/c(=C\c3ccco3)c2=O)=N1 (centres undefined)	84	69	3.5*	82	89
CCOC(=O)c1sc(=NC(=O)c2ccc(S(=O)(=O)N3CCOCC3)cc2)n(C)c1C	/	94	84	103	/
O=c1c2c([nH]c3ccc(Br)cc13)CCCC2	/	102	68	94	/
CSc1nnc(-c2sc3cc(C(F)(F)F)cnc3c2-c2ccccc2)n1C	27	65	25*	60	21
Cc1ccc2c(c1)[nH]c1c(N3CCN(Cc4ccccc4)CC3)ncnc12	9	15*	56	92	7
Cc1cccn2c(=O)c(/C=C(\C#N)S(=O)(=O)c3ccccc3)c(Oc3ccc(Cl)cc3)nc12	2.2*	/	/	/	3.6*
CCCn1c(N2CCN(C(=O)N3CCCCC3)CC2)nc2ccccc21	98	114	83	102	95
CCN1CCN(c2cc(-c3ccccc3)nc3cc(-c4cccc(F)c4)nn23)CC1	1.4*	22*	41	90	1.2*
O=C(Nc1nc2ccccc2[nH]1)c1ccc(Cl)c(S(=O)(=O)N2CCCC2)c1	39	75	12*	73	25
CCC(C)NC(=O)COc1ccccc1[N+](=O)[O-] (centres undefined)	96	/	/	/	99
COc1ccccc1N1CCN(C(=O)c2oc3ccccc3c2C)CC1	/	58	18*	87	/
COC(=O)/C=c1\sc2ncnn2c1=O	104	97	7.9*	98	95
Cc1ccc(/C(N)=N/OC(=O)c2ccco2)cc1	94	84	76	99	96
SMILES	PTEN del growth	HUVEC inhibit	H69AR inhibit	Lung fibro prol	bCat KO growth
C/C(=N\NC(=O)c1ccccc1C)c1cccc([N+](=O)[O-])c1	102	/	/	/	102
O=C(Nc1ccc(OC(F)(F)F)cc1)Nc1cccc([N+](=O)[O-])c1	3.5*	/	/	/	2.9*
CCCOC(=O)c1ccc(Oc2cn[nH]c2-c2ccc(OC)cc2O)cc1	47	8.5*	42	80	47
Cc1ccc(/C=C2\SC(=S)N(CC(=O)Nc3ncc(Cc4ccccc4Cl)s3)C2=O)cc1	66	/	/	/	74
O=c1cc(CN2CCN(c3cccc(Cl)c3)CC2)c2cc(O)c(-c3ccccc3)cc2o1	101	/	/	/	96
CC1CC(C)(C)N(C(=O)CSc2ccc(-c3ccc(F)cc3)nn2)c2ccccc21 (centres undefined)	4	/	/	/	4.9*
COc1cccc2sc(Nc3nnc(-c4ccccc4Cl)o3)nc12	12	2.4*	27*	41*	10
CC(C)SC1=NC(C)(C)C=C(/C=C/c2ccc(Cl)cc2Cl)N1	22	26*	34*	82	19
CC(=O)O[C@]1(C(C)=O)CC[C@H]2[C@@H]3C=C(Cl)C4=CC(=O)CC[C@]4(C)[C@H]3CC[C@@]21C	62	87	19*	80	65
Cc1ccnc(NC(=S)NC(=O)/C=C/c2ccc(Cl)cc2)c1	92	/	/	/	81
O=C(c1ccco1)N1CCN(c2ncnc3scc(-c4cccs4)c23)CC1	77	69	43	88	67
